Compounds with a hit are over-represented: about 2.1% of the library has one in this group of screens.
IMP-1 inh: blocks Pseudomonas aeruginosa IMP-1 metallo-beta-lactamase; purified IMP-1, nitrocefin hydrolysis, epi-absorbance fluorescence; inhibition, % at 5.6 µM; 290,000 compounds, 0.45% hits; AID 1556;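 active means inhibition above the mean plus 3 SD of all compounds in the same screening run, cut at about 4.5% in these data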;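 further: 0% = IMP-1 with DMSO and 100% = DMSO wells lacking enzyme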
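System: purified IMP-1; amount: IMP-1 0.2 nM before substrate addition; compound: single dose, 5.6 µM; times: 25 °C, 15 min preincubation, 25 min reaction; signal: Epi-absorbance via hydrolysed-nitrocefin quenching of white-plate fluorescence, 480/530 nm, EDTA stop; benchmarks: DMSO with and without IMP-1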
UBC9 SUMO inh: blocks human SUMOylation mediated by UBC9. HTRF SUMOylation assay, SAE1/SAE2 + UBC9, in vitro. inhibition, % at 35 µM. 290,000 compounds, 0.36% hits; in the data active means inhibition above about 50%, passing the limit was not always enough
Target sequence (P63279 whole entry, looked up): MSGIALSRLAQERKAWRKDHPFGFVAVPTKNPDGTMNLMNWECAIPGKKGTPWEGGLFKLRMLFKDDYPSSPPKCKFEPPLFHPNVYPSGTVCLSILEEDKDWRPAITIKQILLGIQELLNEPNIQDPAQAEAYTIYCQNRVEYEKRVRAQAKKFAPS
VIM-2 inhibitor: inhibitors of Pseudomonas aeruginosa VIM-2 metallo-beta-lactamase; inhibition, % at 5.6 µM; 290,000 compounds, 0.89% hits; purified VIM-2, nitrocefin hydrolysis, epi-absorbance fluorescence; AID 1527;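 active means inhibition above the mean of all tested compounds plus 3 SD, cutoff set per screening run, cut at about 7.5% in these data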;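 further: red hydrolysis product quenches plate fluorescence so inhibitors raise well fluorescence; 0% = enzyme with DMSO and 100% = DMSO without enzyme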
HCV NS3 hel inh: inhibitors of Hepatitis C virus NS3 helicase | NS3 helicase DNA unwinding, Cy5 molecular beacon fluorescence | inhibition, % at 10.9 µM | 290,000 compounds, 0.56% hits | AID 1800;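 active means inhibition above the mean of all tested compounds plus 3 SD, set per campaign, cut at about 35% in these data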;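 further: 0% = DMSO wells and 100% = thioflavine S control wells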
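Assay system – hepatitis C virus NS3 helicase domain fragment enzyme · Buffer or medium – MOPS pH 6.5, MgCl2, DTT, Tween20, BSA · Reagent – Cy5/quencher beacon DNA duplex and ATP to start · Compound – single 10.9 µM dose · Timing – 1 h at 25 °C · Technique – Cy5 beacon fluorescence read at start and 1 h · Measure – % inhibition of unwinding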
FID counter: displaces DNA intercalator in HCV helicase counter-screen; DNA fluorescent intercalator displacement, fluorescence; inhibition, % at 7.9 µM; 290,000 compounds, 0.17% hits; AID 1845; in the data active means inhibition above about 37%;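 further: 0% = vehicle and 100% = reference compound; higher means more ethidium bromide displaced from hairpin DNA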
Numbers without * were called inactive; . = no result shown.

SMILES	IMP-1 inh	UBC9 SUMO inh	VIM-2 inhibitor	HCV NS3 hel inh	FID counter
Cc1ccc(-c2ccc(/C=N/N3C(=O)C4C5C=CC(C6CC56)C4C3=O)o2)c([N+](=O)[O-])c1 (stereo not given)	-3	31	-1	4	4
COc1ccc(C(=O)N/N=C\c2coc3ccc(C)cc3c2=O)cc1	8.7*	24	-2	14	-13
O=C(Oc1ccc[nH]c1=O)c1cc([N+](=O)[O-])cc([N+](=O)[O-])c1	-1	98*	-2	2	4
O=C(CN1C(=O)/C(=C/c2ccccc2Cl)SC1=S)NC1C=CS(=O)(=O)C1 (stereo not given)	12*	.	-3	-18	-13
CC(=O)c1ccccc1OCCCCN1CCCCC1	-2	15	-1	-7	5
C#CCOCCOCCOCCNc1nc(N2CCN(C(=O)[C@H]([C@@H](C)CC)n3cc([C@@H](N)Cc4ccc(O)cc4)nn3)CC2)nc(N2CCN(C(=O)[C@H](CCCCN)n3cc([C@@H](N)C(C)CC)nn3)CC2)n1 (stereo not given in full)	-1	15	-2	-62	43*
CCC(=O)c1ccccc1OCCCCn1cncn1	8.4*	25	0	2	2
CC1C(=O)NN=C1C(=O)N/N=C\c1ccc(O)cc1O (stereo not given)	-4	89*	-2	1	0
Cc1ccc(NC(=O)CCCCCN2C(=O)[C@@H]3Cc4ccccc4CN3C2=O)c(C)c1	-1	-4	-3	-1	-57
O=C1NC(c2ccccc2Cl)=N/C1=C/c1ccco1	-2	14	-3	16	-5
O=C(N/N=C/c1ccc([N+](=O)[O-])o1)c1cc(-c2ccc(-c3ccccc3)cc2)nc2ccccc12	2	62*	2	-8	-13
Cc1nn(C(C)C(=O)NCCc2ccco2)c(=O)c2nn(-c3ccccc3)c(C)c12 (stereo not given)	-1	13	-1	4	-27
COc1ccccc1N1CCN(C(=O)c2coc(=O)c(Br)c2)CC1	-3	14	-2	5	3
Cc1cc(/C=c2\sc3nc4ccccc4n3c2=O)c(C)n1-c1ccc(C(=O)O)cc1	-3	18	6	17	-31
CCCc1nn2c(=O)cc(O)nc2s1	-3	8	-2	-1	-23
CCCNc1nc2nc3ccccn3c(=O)c2cc1C(=O)NCCN1CCOCC1	-2	18	3	7	40*
CN=C(Nc1ccc(C(=O)OC)s1)c1ccc(Cl)cc1	-2	1	-2	-7	-2
CN(CC(=O)Nc1ncn[nH]1)S(=O)(=O)c1cc(Cl)ccc1Cl	-2	13	-5	-2	-6
CCOC(=O)c1cnc2c(C)c(C)ccc2c1NCCN1CCOCC1	-2	-11	8.6*	17	15
O=C(Nc1cccc2cccnc12)c1cc(F)c(F)cc1Cl	-2	-2	1	0	-21
CCCCCn1c(=N)c(S(=O)(=O)c2ccc(Cl)cc2)cc2c(=O)n3cccc(C)c3nc21	-4	6	1	-2	-6
O=c1c2ccccc2nc2ccc(NCc3ccco3)nn12	1	28	1	2	-1
CCCC(=O)NC(c1ccc(Cl)cc1Cl)c1ccc2cccnc2c1O (stereo not given)	-3	91*	-4	5	-25
CC(=O)O[C@]1(C(C)=O)CC[C@H]2[C@@H]3C=CC4=CC(=O)C=C[C@]4(C)[C@H]3CC[C@@]21C	0	16	-1	-10	-26
O=C(O)c1ccc(CSc2n[nH]c(-c3ccco3)n2)cc1	-3	47	3	36*	-14
SMILES	IMP-1 inh	UBC9 SUMO inh	VIM-2 inhibitor	HCV NS3 hel inh	FID counter
Cc1ccc(N2C(=O)c3cccc4c(C(=O)O)ccc(c34)C2=O)cc1	-1	0	1	3	-13
Cc1ccc(C(=O)CSc2nnc(-c3ccco3)n2Cc2ccccc2)cc1	-4	31	-1	-8	-22
Cc1oc2c(C)c3oc(=O)c(CCC(=O)NCCCN4CCOCC4)c(C)c3cc2c1C	-2	31	5	-34	13
Cc1cccc(-n2c(-c3csc(C)c3)n[nH]c2=S)c1	-3	-3	7.7*	3	-23
COc1ccccc1NC(=O)CN1CCN(C(=O)C2CCCO2)CC1 (stereo not given)	-1	10	1	0	-6
Cc1cc(C(=O)O)ccc1-c1ccc(/C=C2\SC(=O)N(CC(=O)Nc3ccc4c(c3)OCO4)C2=O)o1	8.0*	82*	0	15	-23
Cc1ccc(S(=O)(=O)N[C@H](C(=O)NCC2CCC(C(=O)O)CC2)C(C)C)cc1 (stereo not given in full)	-2	18	-2	10	-2
CSc1nnc(-c2cccc(NC(=S)NN)c2)o1	-4	15	9.7*	21	-11
CN(C)CCCNC(=S)N(CCCN(C)C)Cc1cc2cc3c(cc2[nH]c1=O)OCO3	-3	-3	3	-4	17
O=C(NNC1CC(=O)N(c2ccccc2)C1=O)c1ccccc1Cl (stereo not given)	-2	10	-2	-7	-4
